According to ChEMBL document CHEMBL1129289, “Dibenzoxepinone hydroxylamines and hydroxamic acids: dual inhibitors of cyclooxygenase and 5-lipoxygenase with potent topical antiinflammatory activity” (J Med Chem, 1996):

What was measured:
Format in all cases: functional
Mus musculus [1] = assay: Inhibition of arachidonic acid oedema in mouse ear.
Summary of the method: (§1)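 Male CFW Swiss Webster mice, n=6. Compound or vehicle (3:7 propylene glycol:ethanol) applied topically to the right ear, 10 µL each to outer and inner surface. After 30 min, arachidonic acid 4 mg/20 µL on the right ear and vehicle on the left.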

[2] = target: T1, Polyunsaturated fatty acid 5-lipoxygenase (Rattus norvegicus, UniProt P12527); assay: (§2) Inhibition of 5-lipoxygenase by measuring 5-HETE levels in RBL-1 cell-free supernatant
T1 sequence (P12527 whole entry): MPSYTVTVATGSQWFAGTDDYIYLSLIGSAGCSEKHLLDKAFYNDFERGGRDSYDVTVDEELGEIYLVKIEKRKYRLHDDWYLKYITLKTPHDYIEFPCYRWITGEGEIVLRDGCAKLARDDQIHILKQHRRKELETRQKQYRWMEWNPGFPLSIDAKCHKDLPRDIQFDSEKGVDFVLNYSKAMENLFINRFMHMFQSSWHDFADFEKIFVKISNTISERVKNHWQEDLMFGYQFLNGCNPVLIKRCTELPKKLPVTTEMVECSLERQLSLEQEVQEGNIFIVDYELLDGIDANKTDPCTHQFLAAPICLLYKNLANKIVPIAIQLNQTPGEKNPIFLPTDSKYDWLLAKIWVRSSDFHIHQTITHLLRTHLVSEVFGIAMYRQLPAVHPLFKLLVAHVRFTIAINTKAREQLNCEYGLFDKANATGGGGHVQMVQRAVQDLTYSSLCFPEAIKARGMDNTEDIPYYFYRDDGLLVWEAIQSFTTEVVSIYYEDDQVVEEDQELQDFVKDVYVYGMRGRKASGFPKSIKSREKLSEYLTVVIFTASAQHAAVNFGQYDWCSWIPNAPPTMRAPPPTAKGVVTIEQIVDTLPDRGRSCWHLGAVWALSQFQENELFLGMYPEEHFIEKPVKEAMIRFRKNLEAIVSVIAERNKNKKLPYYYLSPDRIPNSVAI
Summary of the method: (§3)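 Cell-free rat basophilic leukemia (RBL-1) supernatant, 150 µg protein per tube, in duplicate. Buffer: 35 mM NaH₂PO₄ pH 7.0, 5 µM ATP, 50 µM CaCl₂, 10 µM arachidonic acid. Compounds from DMSO stocks. Run at 37 °C for 10 min and stopped with citric acid. 5-HETE measured by radioimmunoassay against a standard curve. Percent change from control; some values given at 50 µM.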

Mus musculus [3] = assay: Change in arachidonic acid induced oedema in mouse ear.; summary of the method: as §1
[4] = target: T2, Polyunsaturated fatty acid 5-lipoxygenase (Rattus norvegicus) (UniProt P12527); assay: as §2; conditions: concentration not given here; summary of the method: as §3
T2 sequence (whole entry): T1 sequence (P12527 whole entry)

| Structure (SMILES) | ED50 (Mus musculus [1]) [mg ear-1] | IC50 [2] [µM] | Change (Mus musculus [3]) [%] | inhibition [4] [%] | Change (Mus musculus [1]) [%] |
| --- | --- | --- | --- | --- | --- |
| CN(O)C(=O)CCc1ccc2c(c1)Cc1ccccc1CO2 | 0.7 | 0.02 | -67 |  |  |
| CC(C)N(O)C(=O)Cc1ccc2c(c1)C(=O)c1ccccc1CO2 |  | 1.23 | -52 |  |  |
| CCN(O)CCc1ccc2c(c1)C(=O)c1ccccc1CO2 |  | 0.48 | -50 |  |  |
| CC(C(=O)N(C)O)c1ccc2c(c1)C(=O)c1ccccc1CO2 (configuration not stated) |  | 1.3 | -44 |  |  |
| CCN(O)C(=O)Cc1ccc2c(c1)C(=O)c1ccccc1CO2 |  | 0.58 | -52 |  |  |
| COc1ccc2c(c1)c(CC(=O)O)c(C)n2C(=O)c1ccc(Cl)cc1 [INDOMETHACIN] | 1.63 |  |  |  |  |
| CC(C)N(O)CCc1ccc2c(c1)C(=O)c1ccccc1CO2 |  | 0.13 | -47 |  |  |
| CN(O)C(=O)CCc1ccc2c(c1)C(=O)c1ccccc1CO2 | 0.69 | 0.01 | -66 |  |  |
| CCN(O)CCc1ccc2c(c1)Cc1ccccc1CO2 |  | 0.32 | -50 |  |  |
| CCN(O)C(=O)CCc1ccc2c(c1)C(=O)c1ccccc1CO2 |  | 0.15 | -55 |  |  |
| O=C1c2ccccc2COc2ccc(CCC(=O)N(O)C3CCCCC3)cc21 |  | 2 | -14 |  |  |
| O=C(O)Cc1ccc2c(c1)C(=O)c1ccccc1CO2 [ISOXEPAC] | 55 |  |  | 1.5 |  |
| CC(=O)N(O)Cc1ccc2c(c1)C(=O)c1ccccc1CO2 |  | 0.21 | -47 |  |  |
| O=C1c2ccccc2COc2ccc(CC(=O)N(O)C3CCCCC3)cc21 |  | 0.67 | -29 |  |  |
| CN(O)CCCc1ccc2c(c1)C(=O)c1ccccc1CO2 |  | 0.62 | -53 |  |  |
| CC(=O)N(O)CCc1ccc2c(c1)C(=O)c1ccccc1CO2 |  | 0.19 | -61 |  |  |
| CON(C)C(=O)CCc1ccc2c(c1)C(=O)c1ccccc1CO2 |  | > 50 | -41 |  |  |
| CN(O)CCc1ccc2c(c1)C(=O)c1ccccc1CO2 |  |  | -46 |  |  |
| CCN(O)CCc1ccc2c(c1)C(O)c1ccccc1CO2 (configuration not stated) |  | 0.45 | -47 |  |  |
| CC(C)Cc1ccc(C(C)C(=O)O)cc1 (configuration not stated) [IBUPROFEN] |  |  |  |  | -11 |
| CC(C)N(O)C(=O)CCc1ccc2c(c1)C(=O)c1ccccc1CO2 |  | 0.58 | -63 |  |  |
| CN(O)C(=O)Cc1ccc2c(c1)C(=O)c1ccccc1CO2 |  | 1.19 | -63 |  |  |
| CCN(O)C(=O)C(C)c1ccc2c(c1)C(=O)c1ccccc1CO2 (configuration not stated) |  |  | -38 | 94 |  |
| O=C(Cc1ccc2c(c1)C(=O)c1ccccc1CO2)NO |  | 9 | -19 |  |  |
| CC(Cc1ccc(O)c(O)c1)C(C)Cc1ccc(O)c(O)c1 (configuration not stated) [NORDIHYDROGUAIARETIC ACID] | 3.1 |  |  |  |  |
| O=C(CCCCCCCCc1ccccc1)NO | 2.56 | 0.48 |  |  |  |
| CN(O)C(=O)C(C)(C)Cc1ccc2c(c1)C(=O)c1ccccc1CO2 |  | 0.66 | 29 |  |  |
